Reference: publication PMC4783179 (The Journal of comparative neurology, 2015)
Where two headings read alike, the source gives them in different places. Marks after values point to notes of the source that are not given here.

Columns and labels:
[1] = target: adrenergic α1A (Homo sapiens, UniProt P35348); assay: NIMH PDSP binding affinity, human cloned receptor
[2] = target: T1, 5-HT1A receptors (Rattus norvegicus, UniProt P19327); details: 90 mins post-injection, cited from earlier work
T1 sequence (P19327 1-422): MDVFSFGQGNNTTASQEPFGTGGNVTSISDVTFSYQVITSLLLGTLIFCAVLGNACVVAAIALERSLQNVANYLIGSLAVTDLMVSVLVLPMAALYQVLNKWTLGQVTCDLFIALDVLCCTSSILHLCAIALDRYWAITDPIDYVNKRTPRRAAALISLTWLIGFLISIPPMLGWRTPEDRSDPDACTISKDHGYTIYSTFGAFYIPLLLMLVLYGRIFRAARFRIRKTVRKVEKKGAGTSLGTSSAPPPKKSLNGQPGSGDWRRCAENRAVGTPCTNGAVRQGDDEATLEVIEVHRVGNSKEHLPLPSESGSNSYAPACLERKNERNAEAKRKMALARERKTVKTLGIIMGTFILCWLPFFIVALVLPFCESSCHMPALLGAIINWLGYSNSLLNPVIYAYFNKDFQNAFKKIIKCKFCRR

[3] = target: T2, 5-HT1A receptors (Mus musculus, UniProt Q64264); details: cited from earlier work; for Brain Uptake: initial, 1–2 min post-injection
T2 sequence (Q64264 1-421): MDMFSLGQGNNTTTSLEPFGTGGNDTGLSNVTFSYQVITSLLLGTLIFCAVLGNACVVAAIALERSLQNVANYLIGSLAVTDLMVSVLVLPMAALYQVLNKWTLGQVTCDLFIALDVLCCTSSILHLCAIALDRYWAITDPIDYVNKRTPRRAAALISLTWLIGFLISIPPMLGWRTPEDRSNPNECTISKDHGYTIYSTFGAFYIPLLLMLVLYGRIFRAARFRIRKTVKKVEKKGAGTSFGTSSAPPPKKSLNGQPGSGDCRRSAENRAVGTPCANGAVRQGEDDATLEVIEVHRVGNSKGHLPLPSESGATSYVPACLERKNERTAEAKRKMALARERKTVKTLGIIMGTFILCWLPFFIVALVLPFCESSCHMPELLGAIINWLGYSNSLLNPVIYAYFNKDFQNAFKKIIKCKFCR

[4] = target: 5-HT7 (Homo sapiens, UniProt P34969); assay: NIMH PDSP binding affinity, human cloned receptor
[5] = target: D3 subtype (Homo sapiens, UniProt P35462); assay: NIMH PDSP binding affinity, human cloned receptor; details: read-out: Affinity, D3 subtype
[6] = tested on: Sprague-Dawley rats; assay: Expanded acute toxicity study; assay type: in vivo, rat; details: for Maximum tolerated dose (MTD) / No observed adverse effect level (NOAEL): intravenous, Days 1, 3 and 6, male and female rats
How it was run: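 Sprague-Dawley rats, 40 males and 40 females, 8–9 weeks old (males 243–283 g, females 175–202 g), plus a vehicle control group. Dosed i.v. at 4, 20 or 40 μg/kg/day (27.8, 139, 278 μg/m²/day). Monitored clinical signs (motor and behavioural), body weight, food intake, ophthalmology, haematology, serum chemistry and urinalysis. Histopathology on Days 7 and 20 after euthanasia.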

[7] = target: T3, 5-HT1A receptors (Homo sapiens, UniProt P08908); assay: In vitro autoradiography of 18F-Mefway, human postmortem hippocampus sections; assay type: binding
T3 sequence (P08908 1-422): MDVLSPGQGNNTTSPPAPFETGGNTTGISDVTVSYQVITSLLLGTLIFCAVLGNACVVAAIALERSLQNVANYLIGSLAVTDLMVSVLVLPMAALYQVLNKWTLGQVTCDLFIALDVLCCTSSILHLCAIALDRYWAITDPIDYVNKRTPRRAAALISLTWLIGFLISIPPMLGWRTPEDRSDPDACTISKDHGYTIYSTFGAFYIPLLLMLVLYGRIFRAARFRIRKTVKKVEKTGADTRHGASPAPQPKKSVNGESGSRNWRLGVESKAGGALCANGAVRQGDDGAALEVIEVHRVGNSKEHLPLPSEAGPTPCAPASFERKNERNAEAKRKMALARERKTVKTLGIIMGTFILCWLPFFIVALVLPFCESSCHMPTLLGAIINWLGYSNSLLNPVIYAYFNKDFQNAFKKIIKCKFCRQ
How it was run: (§1)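 Dog tissue: unfixed beagle brain (4.5–15.4 yr), stored at −80 °C, cut as 10 µm hemi-coronal slices with hippocampus and cortex. Human tissue: postmortem hippocampus (PMI 3.8–5.8 h), cut at 7 µm. Slices preincubated in 50 mM Tris-HCl pH 7.4 for 10 min at room temperature, then incubated with 37–185 kBq/mL tracer at 37 °C for 1 h. […] Two 1-min ice-cold buffer washes, then 24 h phosphor-screen exposure. Binding read as DLU/mm².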

[8] = target: α1B (Homo sapiens, UniProt P35368); assay: NIMH PDSP binding affinity, human cloned receptor
[9] = target: T4, 5-HT1A receptors (Canis lupus familiaris, UniProt Q6XXX9); assay: In vitro autoradiography of 18F-Mefway, beagle dog brain slices; assay type: binding
T4 sequence (Q6XXX9 1-423): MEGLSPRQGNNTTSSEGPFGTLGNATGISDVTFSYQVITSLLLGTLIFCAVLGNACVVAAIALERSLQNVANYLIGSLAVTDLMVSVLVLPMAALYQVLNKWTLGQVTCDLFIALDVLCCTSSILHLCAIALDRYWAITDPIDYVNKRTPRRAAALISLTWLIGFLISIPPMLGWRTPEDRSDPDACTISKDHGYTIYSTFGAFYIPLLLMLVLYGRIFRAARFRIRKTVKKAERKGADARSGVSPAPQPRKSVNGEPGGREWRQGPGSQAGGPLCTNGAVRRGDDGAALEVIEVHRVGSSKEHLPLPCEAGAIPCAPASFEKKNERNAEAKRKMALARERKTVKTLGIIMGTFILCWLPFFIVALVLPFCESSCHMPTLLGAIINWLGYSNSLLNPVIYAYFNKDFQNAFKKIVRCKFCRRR
How it was run: as §1

[10] = target: adrenergic α1D (Homo sapiens, UniProt P25100); assay: NIMH PDSP binding affinity, human cloned receptor
[11] = [5-HT1A affinity/other receptor affinity]×100, 5-HT1A 0.6 or 2.2 nM for WAY-100635, 0.9 nM for Mefway
[12] = ref Saigal et al., 2013, listed as 18F-Mefway
[13] = dog brain cortex, relative to layers I and II

Chain of adrenergic α1D (P25100 whole entry): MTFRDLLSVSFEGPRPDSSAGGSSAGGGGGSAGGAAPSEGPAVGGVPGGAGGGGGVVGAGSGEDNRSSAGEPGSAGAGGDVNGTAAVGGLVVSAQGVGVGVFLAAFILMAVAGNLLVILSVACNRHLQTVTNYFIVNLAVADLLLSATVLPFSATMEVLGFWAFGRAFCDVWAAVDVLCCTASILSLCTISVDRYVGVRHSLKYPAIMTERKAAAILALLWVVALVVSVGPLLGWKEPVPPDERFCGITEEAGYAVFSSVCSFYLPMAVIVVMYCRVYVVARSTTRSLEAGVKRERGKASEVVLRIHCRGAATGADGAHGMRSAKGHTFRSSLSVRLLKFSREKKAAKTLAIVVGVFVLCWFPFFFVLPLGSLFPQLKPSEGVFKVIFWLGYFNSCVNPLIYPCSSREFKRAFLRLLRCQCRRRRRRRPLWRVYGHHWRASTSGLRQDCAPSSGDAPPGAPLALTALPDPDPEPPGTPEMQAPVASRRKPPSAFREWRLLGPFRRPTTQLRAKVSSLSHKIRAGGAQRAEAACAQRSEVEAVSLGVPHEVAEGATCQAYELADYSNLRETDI
Chain of adrenergic α1A (P35348 whole entry): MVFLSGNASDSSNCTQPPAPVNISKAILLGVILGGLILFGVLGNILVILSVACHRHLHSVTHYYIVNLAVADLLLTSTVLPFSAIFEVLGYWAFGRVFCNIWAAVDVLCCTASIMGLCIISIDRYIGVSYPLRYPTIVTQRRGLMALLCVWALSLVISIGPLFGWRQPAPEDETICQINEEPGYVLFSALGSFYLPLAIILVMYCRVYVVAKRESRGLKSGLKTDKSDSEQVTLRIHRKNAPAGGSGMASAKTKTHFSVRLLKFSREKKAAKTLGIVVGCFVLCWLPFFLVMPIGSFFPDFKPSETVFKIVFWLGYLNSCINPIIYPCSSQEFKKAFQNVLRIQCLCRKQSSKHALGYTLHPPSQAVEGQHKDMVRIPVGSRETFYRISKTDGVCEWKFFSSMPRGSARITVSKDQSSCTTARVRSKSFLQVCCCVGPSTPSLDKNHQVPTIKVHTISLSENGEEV
Chain of α1B (P35368 whole entry): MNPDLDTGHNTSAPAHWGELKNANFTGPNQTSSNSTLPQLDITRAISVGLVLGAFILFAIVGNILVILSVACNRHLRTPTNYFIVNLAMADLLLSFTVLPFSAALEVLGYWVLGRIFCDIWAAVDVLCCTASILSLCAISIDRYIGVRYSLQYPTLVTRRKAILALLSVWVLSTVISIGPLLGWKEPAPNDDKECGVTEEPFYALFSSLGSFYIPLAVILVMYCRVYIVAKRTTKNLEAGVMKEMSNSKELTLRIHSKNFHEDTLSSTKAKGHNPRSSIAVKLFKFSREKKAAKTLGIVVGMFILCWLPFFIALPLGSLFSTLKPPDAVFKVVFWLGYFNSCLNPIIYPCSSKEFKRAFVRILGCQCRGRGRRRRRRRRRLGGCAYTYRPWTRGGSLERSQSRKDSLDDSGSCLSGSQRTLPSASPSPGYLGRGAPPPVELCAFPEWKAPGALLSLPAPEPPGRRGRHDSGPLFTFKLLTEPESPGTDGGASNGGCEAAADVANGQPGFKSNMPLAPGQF
Chain of 5-HT7 (P34969 whole entry): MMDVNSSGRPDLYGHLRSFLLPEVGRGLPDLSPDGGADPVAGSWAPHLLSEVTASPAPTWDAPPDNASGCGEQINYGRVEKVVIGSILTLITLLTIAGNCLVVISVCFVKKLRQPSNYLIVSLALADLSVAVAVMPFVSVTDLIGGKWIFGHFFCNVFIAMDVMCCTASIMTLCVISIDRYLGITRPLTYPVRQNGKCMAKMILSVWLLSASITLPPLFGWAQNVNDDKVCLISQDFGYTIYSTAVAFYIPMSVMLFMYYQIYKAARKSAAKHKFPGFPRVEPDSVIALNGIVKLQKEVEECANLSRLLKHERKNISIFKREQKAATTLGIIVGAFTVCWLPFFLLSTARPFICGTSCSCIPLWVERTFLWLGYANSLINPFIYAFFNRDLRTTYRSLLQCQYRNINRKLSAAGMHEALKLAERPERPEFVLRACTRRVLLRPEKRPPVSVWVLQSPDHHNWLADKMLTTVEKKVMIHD
Chain of D3 subtype (P35462 whole entry): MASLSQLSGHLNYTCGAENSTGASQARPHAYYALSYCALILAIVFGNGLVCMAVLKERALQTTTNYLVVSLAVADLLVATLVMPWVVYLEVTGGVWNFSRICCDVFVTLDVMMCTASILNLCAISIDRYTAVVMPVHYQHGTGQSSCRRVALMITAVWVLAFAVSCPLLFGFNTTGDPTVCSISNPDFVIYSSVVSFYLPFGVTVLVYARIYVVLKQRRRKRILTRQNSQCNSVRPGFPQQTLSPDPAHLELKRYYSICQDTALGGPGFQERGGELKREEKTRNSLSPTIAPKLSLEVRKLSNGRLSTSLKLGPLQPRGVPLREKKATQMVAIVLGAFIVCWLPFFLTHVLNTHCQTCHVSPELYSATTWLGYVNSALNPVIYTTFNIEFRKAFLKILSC

COc1ccccc1N1CCN(CCN(C(=O)C2CCC(CF)CC2)c2ccccn2)CC1 (stereo not drawn) [Mefway]
% human 5HT1A Selectivity, α1A [1, 11]: 1.29%
Ki ([1]; read-out: Binding affinity, Ki, α1A, human cloned receptor, PDSP): 70 nM
HP/CB PET ratio [2, 12]: 10
HP/CB PET ratio ([2]; ref Saigal et al., 2013): 10 ^g
HP/CB PET ratio ([3]; 90 mins post-injection, may be underestimated, ref Saigal et al., 2013): 3 ^g
Brain Uptake [3, 12]: 5 %ID/cc
Brain Uptake ([3]; ref Saigal et al., 2013): 5 ^g %ID/cc
% human 5HT1A Selectivity, 5-HT7 [4, 11]: 0.30%
Ki ([4]; read-out: Binding affinity, Ki, 5-HT7, human cloned receptor, PDSP): 297 nM
Ki [5]: 139 nM
Morbidity or mortality ([6]; 4, 20 and 40 μg/kg/day i.v.): no morbidity or mortality
Tolerability ([6]; 4, 20 and 40 μg/kg/day i.v. on Days 1, 3 and 6): well tolerated
Maximum tolerated dose (MTD) [6]: > 278 μg/m^2/day
No observed adverse effect level (NOAEL) [6]: > 278 μg/m^2/day
Maximum tolerated dose (MTD) ([6]; maximum dose level tested): exceed 40 μg/kg/day
No observed adverse effect level (NOAEL) ([6]; maximum dose level tested): exceed 40 μg/kg/day
Ratio of hippocampus versus white matter, autoradiography ([7]; human hippocampus sections): 13
Binding displaced in hippocampus and cortex ([7]; in the presence of 10 μM of WAY-100635, human (all the species)): > 95%
% human 5HT1A Selectivity, α1B [8, 11]: 0.18%
Ki ([8]; read-out: Binding affinity, Ki, α1B, human cloned receptor, PDSP): 505 nM
Level of binding in cortical layers I and II ([9]; dog brain cortex, relative to highest layer): 100%
Level of binding in cortical layers III and IV [9, 13]: 31%
Level of binding in cortical layers V and VI [9, 13]: 36%
Ratio of hippocampus to white matter, autoradiography ([9]; dog brain, same brain slice): > 50
Binding displaced in hippocampus and cortex ([9]; in the presence of 10 μM of WAY-100635, dog (all the species)): > 95%
% human 5HT1A Selectivity, α1D [10, 11]: 1.58%
Ki ([10]; read-out: Binding affinity, Ki, α1D, human cloned receptor, PDSP): 57 nM
